Converted amounts (≈) assume the structure as drawn.
Tests used:
[1] = Metabolic stability in rat liver S9 fraction assessed as compound remaining at 3 uM measured at 60 mins by LC-MS/MS analysis; assay type: ADME, subcellular; conditions: read-out: Stability
[2] = Metabolic stability in human liver S9 fraction assessed as compound remaining at 3 uM measured at 60 mins by LC-MS/MS analysis; assay type: ADME, subcellular; conditions: read-out: Stability
Litomosoides sigmodontis [3] = assay: Antiparasitic activity against Litomosoides sigmodontis infected in BALB/c mouse assessed as reduction in worm burden at 10 mg/kg, po qd administered for 7 days; assay type: functional; set-up: scale not given: the % may be the effect or the level left; conditions: time 7 day
P-glycoprotein (human) = assay: Efflux ratio of apparent permeability in MDCK-II cells expressing human P-glycoprotein gene at 10 uM measured at 2 hrs by LC-MS/MS analysis; assay type: ADME, cell-based, Canis lupus familiaris; conditions: dog, MDCK-MDR1
[4] = Metabolic stability in rat liver microsome assessed as compound remaining at 3 uM measured at 30 mins in presence of NADPH by LC-MS/MS analysis; assay type: ADME; conditions: liver microsomes, read-out: Stability
In short: (§1)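 Liver microsomes at 0.3 mg/mL with 1 mM NADPH in 200 mM phosphate buffer plus 2 mM MgCl2, pH 7.4, at 37 °C. Substrate 3 µM, incubated 30 min, triplicate. Percent remaining measured by LC-MS/MS.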

[5] = Metabolic stability in human liver microsome assessed as compound remaining at 3 uM measured at 30 mins in presence of NADPH by LC-MS/MS analysis; assay type: ADME; conditions: liver microsomes, read-out: Stability; in short: as §1
Litomosoides sigmodontis [6] = assay: Antiparasitic activity against Litomosoides sigmodontis infected in BALB/c mouse assessed as reduction in worm burden at 30 mg/kg, po TID administered for 5 days; assay type: functional; set-up: scale not given: the % may be the effect or the level left; conditions: time 5 day
[7] = Kinetic solubility of compound incubated for 24 hrs; assay type: physicochemical; conditions: for Kinetic_solubility: 24 h
In short: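 10 mM DMSO stock diluted into buffer to 200 µM final, 2% DMSO, run in duplicate. Buffers were pH 7.4 0.1 M potassium phosphate, pH 2.2, 6.8 and 5. Shaken 24 h at room temperature in a filter plate, then filtered by positive pressure. Single-point calibration against DMSO standards.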

Onchocerca volvulus = assay: Antiparasitic activity against Onchocerca volvulus L5 assessed as reduction in motility at 1 uM; set-up: scale not given: the % may be the effect or the level left
Litomosoides sigmodontis [8] = assay: Antiparasitic activity against Litomosoides sigmodontis infected in BALB/c mouse assessed as reduction in worm burden at 30 mg/kg, po BID administered for 6 days; assay type: functional; set-up: scale not given: the % may be the effect or the level left; conditions: time 6 day
Litomosoides sigmodontis [9] = assay: Antiparasitic activity against Litomosoides sigmodontis infected in BALB/c mouse assessed as reduction in worm burden at 30 mg/kg, sc BID administered for 7 days; assay type: functional; set-up: scale not given: the % may be the effect or the level left; conditions: time 7 day
[10] = Mutagenicity in Salmonella typhimurium TA98 in presence of liver S9 fraction by AMES test; assay type: toxicity, subcellular; conditions: salmonella enterica subsp. enterica serovar typhimurium
[11] = Mutagenicity in Salmonella typhimurium TA100 in presence of liver S9 fraction by AMES test; assay type: toxicity, subcellular; conditions: salmonella enterica subsp. enterica serovar typhimurium
[12] = Mutagenicity in Salmonella typhimurium TA1535 in presence of liver S9 fraction by AMES test; assay type: toxicity, subcellular; conditions: salmonella enterica subsp. enterica serovar typhimurium
[13] = Mutagenicity in Salmonella typhimurium TA97 in presence of liver S9 fraction by AMES test; assay type: toxicity, subcellular; conditions: salmonella enterica subsp. enterica serovar typhimurium
[14] = Mutagenicity in Escherichia coli WP2 uvrA in presence of liver S9 fraction by AMES test; assay type: toxicity, subcellular
[15] = Mutagenicity in Salmonella typhimurium TA98 in absence of liver S9 fraction by AMES test; assay type: toxicity; conditions: salmonella enterica subsp. enterica serovar typhimurium
[16] = Mutagenicity in Salmonella typhimurium TA100 in absence of liver S9 fraction by AMES test; assay type: toxicity; conditions: salmonella enterica subsp. enterica serovar typhimurium
[17] = Mutagenicity in Salmonella typhimurium TA1535 in absence of liver S9 fraction by AMES test; assay type: toxicity; conditions: salmonella enterica subsp. enterica serovar typhimurium
[18] = Mutagenicity in Salmonella typhimurium TA97 in absence of liver S9 fraction by AMES test; assay type: toxicity; conditions: salmonella enterica subsp. enterica serovar typhimurium
[19] = Mutagenicity in Escherichia coli WP2 uvrA in absence of liver S9 fraction by AMES test; assay type: toxicity
[20] = Metabolic stability in mouse liver microsome assessed as compound remaining at 3 uM measured at 30 mins in presence of NADPH by LC-MS/MS analysis; assay type: ADME; conditions: liver microsomes, read-out: Stability; in short: as §1
Onchocerca gutturosa = assay: Anti-filarial activity against Onchocerca gutturosa adult worms assessed as reduction in worm motility measured every 24 hrs for 5 days by olympus inverted microscopic analysis; assay type: functional, organism-based
In short: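 Adult worm motility read every 24 h, ending at 120 h. Serial 1-in-4 drug dilutions run to the activity endpoint. EC50 for motility reduction given as geomean, n=2.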

[21] = Octanol/water distribution coefficient, logD of the compound at pH 7.4 sonicated for 30 mins followed by 24 hrs shaking; assay type: physicochemical
In short: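 Octanol/pH 7.4 0.1 M potassium phosphate partition. Sample at 1000 uM from 10 mM DMSO stock, 10% DMSO final. Sonicated 30 min, then shaken 24 h at 750 rpm at room temperature. Plate centrifuged 3600 rpm for 30 min.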

Litomosoides sigmodontis [22] = assay: Antiparasitic activity against Litomosoides sigmodontis infected in BALB/c mouse assessed as reduction in worm burden at 30 mg/kg, po BID administered for 7 days; assay type: functional; set-up: scale not given: the % may be the effect or the level left; conditions: time 7 day

Structure (SMILES)	remaining at 1 h, 3 µM [1]	remaining at 1 h, 3 µM [2]	further results
CC(C)Oc1ccc(-c2nsc(Nc3ncccc3C(N)=O)n2)nc1	–	–	efflux ratio at 2 h, 10 µM (P-glycoprotein (human)): 4.6
COc1ccc(Nc2nc(-c3ccccn3)ns2)nc1	–	–	remaining at 0.5 h, 3 µM [4]: 78%; remaining at 0.5 h, 3 µM [5]: 90%; Activity (Litomosoides sigmodontis [6]): 50.1%
CC(C)Oc1cnc(-c2nsc(Nc3ncccc3N3CCCC3=O)n2)cc1C(F)(F)F	–	–	efflux ratio at 2 h, 10 µM (P-glycoprotein (human)): 3.9
CC(C)c1ccnc(-c2nsc(Nc3cc(C(F)(F)F)ccn3)n2)c1	45%	65%	Activity (Litomosoides sigmodontis [8]): 46%
CC(C)Oc1cnc(-c2nsc(Nc3ncccc3N(C)C(=O)C3CC3)n2)cc1C(F)(F)F	–	–	efflux ratio at 2 h, 10 µM (P-glycoprotein (human)): 2.2
CC(C)Oc1ccc(-c2nsc(Nc3cc(C(F)(F)F)c(C(C)C)cn3)n2)nc1	100%	100%	–
CC(C)Oc1cnc(-c2nsc(Nc3ncccc3C(C)C)n2)cc1C(F)(F)F	–	–	remaining at 0.5 h, 3 µM [4]: 96%; remaining at 0.5 h, 3 µM [5]: 97%
Cc1cccnc1N(c1nc(-c2ccc(OC(C)C)cn2)ns1)C(C)C	60%	79%	–
Cc1cccnc1Nc1nnc(-c2ccc(OC3CCOCC3)cn2)s1	–	–	remaining at 0.5 h, 3 µM [4]: 89%; remaining at 0.5 h, 3 µM [5]: 100%
CC(C)Oc1ccc(-c2nsc(Nc3ncccc3C(=O)N(C)C)n2)nc1	–	–	efflux ratio at 2 h, 10 µM (P-glycoprotein (human)): 11
CC(=O)N(C)c1cccnc1Nc1nc(-c2cc(C(F)(F)F)c(OC(C)C)cn2)ns1	–	–	efflux ratio at 2 h, 10 µM (P-glycoprotein (human)): 4.5
CC(=O)N(C)c1cc(C(F)(F)F)cnc1Nc1nc(-c2ccc(OC(C)C)cn2)ns1	–	–	efflux ratio at 2 h, 10 µM (P-glycoprotein (human)): 4.1
CC(C)Oc1ccc(-c2nsc(N(C)c3ncccc3C(C)C)n2)nc1	4%	32%	–
CC(=O)N(C)c1cc(C(F)(F)F)cnc1Nc1nc(-c2cc(C(C)C)ccn2)ns1	–	–	efflux ratio at 2 h, 10 µM (P-glycoprotein (human)): 8.4
CC(C)Oc1cc(-c2nsc(Nc3ncccc3N(C)C)n2)ncc1C(F)(F)F	8%	100%	–
CC(C)Oc1cnc(-c2nsc(Nc3ncccc3N(C)C)n2)cc1C(F)(F)F	–	–	remaining at 0.5 h, 3 µM [4]: 93%; remaining at 0.5 h, 3 µM [5]: 98%
CC(C)c1ccnc(-c2nsc(Nc3ncccc3C(F)(F)F)n2)c1	27%	45%	–
COc1ccc(Nc2nc(-c3ccccn3)cs2)nc1	51%	59%	–
Cc1cccnc1Nc1nc(-c2cc(C(=O)N(C)C)c(OC(C)C)cn2)ns1	–	–	remaining at 0.5 h, 3 µM [4]: 90%; remaining at 0.5 h, 3 µM [5]: 91%
Cc1cccnc1Nc1nnc(-c2ccc(OC3CCOCC3)cn2)o1	–	–	remaining at 0.5 h, 3 µM [4]: 39%; remaining at 0.5 h, 3 µM [5]: 83%
Cc1cccnc1Nc1nsc(-c2ccc(OC3CCOCC3)cn2)n1	–	–	remaining at 0.5 h, 3 µM [4]: 89%; remaining at 0.5 h, 3 µM [5]: 77%
Cc1cccnc1Nc1n[nH]c(-c2ccc(OC3CCOCC3)cn2)n1	–	–	remaining at 0.5 h, 3 µM [5]: 92%; remaining at 0.5 h, 3 µM [20]: 70%
CC(=O)N(C)c1cc(C(F)(F)F)cnc1Nc1nc(-c2cc(OC(C)C)ccn2)ns1	–	–	Kinetic_solubility [7]: 0.4 µM; efflux ratio at 2 h, 10 µM (P-glycoprotein (human)): 15.2
Cc1cccnc1N(C)c1nc(-c2ccc(OC(C)C)cn2)ns1	81%	96%	–
Cc1cccnc1Nc1nc(-c2ncc(OC(C)C)cn2)ns1	–	–	remaining at 0.5 h, 3 µM [4]: 90%; remaining at 0.5 h, 3 µM [5]: 96%
Cc1cccnc1Nc1nc(-c2ccc(OC3CCOCC3)cn2)no1	85%	98%	–

Now from value to molecule, other results behind:

remaining at 1 h, 3 µM [1]	remaining at 1 h, 3 µM [2]	Structure (SMILES)	further results
100%	100%	Cc1cccnc1Nc1nc(-c2ccc(OC(C)C)cn2)ns1	Activity (Litomosoides sigmodontis [3]): 58.8%
94%	97%	Cc1cccnc1Nc1nc(-c2ccc(C(=O)N(C)C)cn2)ns1	–
61%	56%	Cc1ccnc(-c2nsc(Nc3ncccc3C(F)(F)F)n2)c1	–
78%	39%	CC(C)c1cccnc1Nc1nc(-c2ccc(OC3CC3)cn2)ns1	Kinetic_solubility [7]: 0.2 µM; Activity (Onchocerca volvulus): 100%
61%	76%	Cc1cccnc1Nc1nc(-c2ccc(OC3CC3)cn2)ns1	Activity (Onchocerca volvulus): 100%
32%	52%	Cc1cccnc1Nc1nc(-c2ccc(OC3CCN(C4CC4)CC3(F)F)cn2)ns1 (stereo not drawn)	–
76%	83%	Cc1cccnc1Nc1nc(-c2ccc(OC3CCN(C4CC4)CC3)cn2)ns1	Activity (Litomosoides sigmodontis [9]): 85.5%
74%	81%	Cc1cccnc1Nc1nc(-c2cnc(OC(C)C)cn2)ns1	–
53%	58%	Cc1cccnc1Nc1nc(-c2ccc(OC3CC4(C3)CN(C3CC3)C4)cn2)ns1	–
83%	83%	c1ccc(Nc2nc(-c3ccccn3)ns2)nc1	–
99%	88%	CN1CCC(Oc2ccc(Nc3nc(-c4ccccn4)ns3)nc2)CC1	–
91%	100%	CN(C)c1cccnc1Nc1nc(-c2ccc(OC3CC3)cn2)ns1	Activity (Onchocerca volvulus): 100%
79%	86%	CC(C)Oc1ccc(-c2nsc(Nc3ncccc3N(C)C)n2)nc1	Activity [10]: Non-Toxic; Activity [11]: Non-Toxic; Activity [12]: Non-Toxic; Activity [13]: Non-Toxic; Activity [14]: Non-Toxic; Activity [15]: Non-Toxic; Activity [16]: Non-Toxic; Activity [17]: Non-Toxic; Activity [18]: Non-Toxic; Activity [19]: Non-Toxic; Activity (Onchocerca volvulus): 100%
84%	100%	Cc1cccnc1Nc1nc(-c2cc(C#N)c(OC(C)C)cn2)ns1	–
73%	66%	Cc1cccnc1Nc1nc(-c2ccc(C#N)cn2)ns1	–
93%	100%	CC(C)c1cnc(Nc2nc(-c3ncccc3OC3CC3)ns2)cc1C(F)(F)F	–
100%	100%	COc1cccnc1Nc1nc(-c2ccc(OC(C)C)cn2)ns1	–
70%	72%	COc1cccnc1Nc1nc(-c2cc(C)ccn2)ns1	–
82%	84%	Cc1cccnc1Nc1nc(-c2ccc(OC3CCOCC3)cn2)ns1	–
78%	65%	Cc1cccnc1Nc1nc(-c2cc(C#N)ccn2)ns1	–
61%	86%	Cc1cccnc1-c1nsc(Nc2ccc(N3CCCC3)cn2)n1	EC50 (Onchocerca gutturosa): 40 nM; solubility kinetic at 24 h ([7]; read-out: Kinetic_solubility): 2.17 µM (≈ 0.734 µg/mL); logD at 24.5 h [21]: 2.65
73%	86%	CNc1cccnc1Nc1nc(-c2ccc(OC(C)C)cn2)ns1	–
82%	99%	CC(C)Oc1ccc(-c2nsc(Nc3ncccc3C(C)C)n2)nc1	Activity (Litomosoides sigmodontis [22]): 58.8%
78%	89%	Cc1cccnc1Nc1nc(-c2cc(C(=O)N(C)C)ccn2)ns1	–
81%	78%	Cc1cccnc1Nc1nc(-c2cc(C3CCN(C)CC3)ccn2)ns1	–

Reference: ChEMBL document CHEMBL5137098, “Discovery of Substituted Di(pyridin-2-yl)-1,2,4-thiadiazol-5-amines as Novel Macrofilaricidal Compounds for the Treatment of Human Filarial Infections” (J Med Chem, 2022)
